We go through six compounds from PMC11220656 (JAC-Antimicrobial Resistance, 2024).

Assay [1] has as its system E. coli strain pb3. The following applies: strain pb3, urinary tract infection; ref Basra et al. 15; cited from earlier work.
Another assay relates to E. coli strain pb5. To be noted: strain pb5, respiratory; ref Basra et al. 15; cited from earlier work.
The subject of assay [2] is E. coli strain pb15. The following applies: strain pb15, blood; ref Basra et al. 15; cited from earlier work.
In assay [3] the test system is E. coli strain pb3. Briefly: Growth curve inhibition, clinical strain pb3. The format is cell-based, Escherichia coli. The following applies: for Effect on growth of pb3 (in words): AMP at 40 µM; for Concentration giving significant growth inhibition of pb3: 2-fold serial dilution 40 to 5 µM, triplicates, compared with WT peptide. Summed up: (§1)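 Overnight E. coli clinical isolate cultures in Mueller–Hinton broth (150 rpm, 37°C) diluted 1:100 in MHB, with test peptide at 40 µM or in a 2-fold series from 40 to 5 µM, in triplicate. OD600 read every 30 min for 24 h with continuous shaking. Log-phase linear values were log2-transformed against time, slope taken as growth rate, normalized to a no-peptide control, and compared with wild-type peptide by Student's t test.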

Assay [4] deals with E. coli strain pb15. Briefly: Growth curve inhibition, clinical strain pb15. The following applies: for Effect on growth of pb15 (in words): AMP at 40 µM. Type of assay: cell-based, Escherichia coli. Summed up: as §1
Another assay has as its system E. coli strain pb35. Briefly: Growth curve inhibition, clinical strain pb35. Type of assay: cell-based, Escherichia coli. To be noted: for Effect on growth of pb35 (in words): AMP at 40 µM. Summed up:
as §1

For assay [5], the system named is clinically derived E. coli strains pb3, pb15 and pb35. In words: Growth inhibition across the clinical strains pb3, pb15 and pb35. The format is cell-based, Escherichia coli. The following applies: AMP at 40 µM. Put shortly: as §1
The mark [6] stands for this setting: 2-fold serial dilution 40 to 5 µM, triplicates, compared with WT peptide.

Take `CC(C)(O/N=C(\C(=O)N[C@@H]1C(=O)N2C(C(=O)[O-])=C(C[n+]3ccccc3)CS[C@H]12)c1csc(N)n1)C(=O)O` [CAZ, ceftazidime]: the “CAZ MIC” value in the assay on E. coli strain pb3 [1] is 4 µg/mL; in the assay on E. coli strain pb5 it was 0.5 µg/mL; in the assay with E. coli strain pb15 [2], 128 µg/mL.
In the case of ILPWAWPWWPWRR [IndoK5A], the “Effect on growth of pb3 (in words)” value in the assay on E. coli strain pb3 [3] is reported as “greater effect”. Moreover, the “Effect on growth of pb15 (in words)” value with E. coli strain pb15 [4] is “reduced but still significant effect”. In addition, the “Effect on growth of pb35 (in words)” value in the assay on E. coli strain pb35 is “greater effect”.
For ILPWCWPWWPWRR [IndoK5C], the “Effect on growth of pb3 (in words)” value in the assay on E. coli strain pb3 [3] is given as “greater effect”. Also, the “Effect on growth of pb15 (in words)” value in the assay with E. coli strain pb15 [4] is on record as “reduced but still significant effect”. Further, the “Effect on growth of pb35 (in words)” value with E. coli strain pb35 is recorded as “greater effect”.
With ILPWDWPWWPWRR [IndoK5D], the “Concentration giving significant growth inhibition of pb3” value in the assay on E. coli strain pb3 [3] is recorded as 20 µM. Moreover, the “Concentration giving significant growth inhibition of pb15” value with E. coli strain pb15 [4] (setting [6]) worked out at 10 µM. Moreover, the “Growth inhibition across all three clinical strains (in words)” value in assay [5] is given as “equivalent response across all three strains”.
As for “ILPWKWPWWPWRR [indolicidin, reference compound]”, in the assay on E. coli strain pb3 [3] (serial dilution 40 to 5 µM), the “Dose-response of growth inhibition of pb3 (in words)” value is “not inhibited across the concentrations tested”.
Take ILPWLWPWWPWRR [IndoK5L]: the “Concentration giving significant growth inhibition of pb3” value in the assay with E. coli strain pb3 [3] is listed as 20 µM. The “Concentration giving significant growth inhibition of pb35” value in the assay on E. coli strain pb35 (setting [6]) is 20 µM. Further, in assay [5], the “Growth inhibition across all three clinical strains (in words)” value is “equivalent response across all three strains”.
